For data set [1], the target named is Metabotropic glutamate receptor 1 (Rattus norvegicus) (UniProt P23385). The experiment in a line: Agonist activity at rat mGlu1 receptor expressed in HEK293 cells assessed as increase in intracellular calcium by FLIPR assay relative to control. The format is functional, cell-based. Further details: concentration or dose not given beside the values. Summed up:
(§1)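 Rat mGlu1a transiently transfected into HEK-293 cells, which were loaded with Fluo-3 AM for 1 h and then washed 4 times in assay buffer (DMEM with Hank's salts, 20 mM HEPES). [Ca2+]i was read on a fluorometric imaging plate reader and converted to fluorescence ratios. EC50 is the mean of separate values from at least three individual experiments.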

Data set [2] in a line: Cmax in rat plasma at 10 mg/kg, po. The format is ADME, organism-based. Also noted: dose 10 mg/kg, route oral. Summed up:
(§2)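 Wistar rats, two per group, fitted with implanted jugular vein catheters. These catheters were used for the iv bolus and for blood sampling. Blood was drawn at 0.3, 0.5, 1, 2, 4, 8 and 24 h after iv or po administration for the plasma pharmacokinetic parameters.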

Data set [3] can be described thus: Metabolic stability in rat microsomes assessed as intrinsic clearance per mg protein. The class given is ADME, Microsome.
Data set [4] can be described thus: Half life in rat at 10 mg/kg, iv and po. The class given is ADME, organism-based. Also noted: dose 10 mg/kg, route oral. Particulars: in vivo. The essentials: as §2
In data set [5] the target is T1, Metabotropic glutamate receptor 1 (Rattus norvegicus, UniProt P23385). The experiment in a line: Agonist activity at rat mGlu1 receptor expressed in CHO cells assessed as potentiation of glutamate-activated K+ currents by electrophysiology.
T1 sequence (P23385 whole entry): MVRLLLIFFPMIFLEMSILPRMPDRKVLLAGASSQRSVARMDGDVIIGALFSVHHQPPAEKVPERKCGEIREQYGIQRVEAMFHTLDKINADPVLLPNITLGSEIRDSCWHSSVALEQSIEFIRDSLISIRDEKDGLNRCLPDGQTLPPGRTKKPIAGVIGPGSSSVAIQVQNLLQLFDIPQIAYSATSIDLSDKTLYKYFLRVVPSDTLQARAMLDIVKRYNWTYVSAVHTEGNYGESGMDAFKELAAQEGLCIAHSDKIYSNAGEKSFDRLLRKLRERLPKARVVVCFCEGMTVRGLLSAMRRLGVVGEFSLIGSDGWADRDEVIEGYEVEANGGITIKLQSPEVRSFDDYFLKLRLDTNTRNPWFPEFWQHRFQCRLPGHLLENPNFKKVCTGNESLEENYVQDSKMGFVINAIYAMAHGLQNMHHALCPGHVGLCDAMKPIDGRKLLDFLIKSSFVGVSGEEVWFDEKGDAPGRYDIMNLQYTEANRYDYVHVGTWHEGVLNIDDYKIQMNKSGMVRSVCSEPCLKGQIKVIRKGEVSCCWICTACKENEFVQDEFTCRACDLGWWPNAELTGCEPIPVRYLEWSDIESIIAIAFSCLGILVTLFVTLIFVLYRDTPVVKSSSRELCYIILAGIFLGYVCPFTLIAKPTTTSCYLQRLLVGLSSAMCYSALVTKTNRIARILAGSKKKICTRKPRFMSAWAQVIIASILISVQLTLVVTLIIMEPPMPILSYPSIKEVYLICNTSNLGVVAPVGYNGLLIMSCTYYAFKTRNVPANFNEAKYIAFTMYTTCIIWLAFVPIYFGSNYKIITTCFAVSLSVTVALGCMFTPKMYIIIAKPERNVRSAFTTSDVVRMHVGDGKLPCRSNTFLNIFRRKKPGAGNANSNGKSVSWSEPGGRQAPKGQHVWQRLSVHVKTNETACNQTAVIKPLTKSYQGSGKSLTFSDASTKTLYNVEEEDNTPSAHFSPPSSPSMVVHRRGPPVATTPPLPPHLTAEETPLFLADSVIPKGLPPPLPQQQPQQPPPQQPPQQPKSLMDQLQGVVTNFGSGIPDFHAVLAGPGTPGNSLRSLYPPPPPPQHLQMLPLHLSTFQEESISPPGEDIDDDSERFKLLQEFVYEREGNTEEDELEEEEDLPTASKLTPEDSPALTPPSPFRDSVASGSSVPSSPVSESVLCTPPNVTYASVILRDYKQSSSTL
Data set [6] addresses T1, Metabotropic glutamate receptor 1. The experiment in a line: Agonist activity at rat mGlu1 receptor expressed in HEK293 cells assessed as increase in intracellular calcium by FLIPR assay. The class given is functional, cell-based. Summed up:
as §1
A general note: Calcium flux is commonly read through the fluorescence of an indicator in the cells.

The next data set relates to Rattus norvegicus. The experiment in a line: Volume of distribution in rat at 10 mg/kg, iv and po. The format is ADME, organism-based. The following applies: in vivo. Further details: dose 10 mg/kg, route oral. Summed up:
as §2

Data set [7] in a line: Volume of distribution in rat at 1 mg/kg, iv and 10 mg/kg, po. The class given is ADME, organism-based. Particulars: in vivo, read-out: Vdss. The essentials:
as §2

Data set [8] in a line: Clearance in rat at 1 mg/kg, iv and 10 mg/kg, po. The format is ADME, organism-based. Particulars: in vivo. The essentials:
as §2

Data set [9] is described as follows: Ratio of drug level in brain to plasma in rat at 1 mg/kg, iv and 6 mg/kg, po. The format is ADME, organism-based. The following applies: in the assay text read “10 mg/kg” for “6 mg/kg”, read-out: BPR. Summed up:
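Brain/plasma ratio came from iv infusion in Wistar rats, two per group, at 1 mg/kg/h via catheter. Blood was sampled sublingually at 1, 3 and 5 h after administration. Brain tissue was taken by decapitation under isoflurane anaesthesia.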

The target of data set [10] is Metabotropic glutamate receptor 1 (Rattus norvegicus) (UniProt P23385). The experiment in a line: Agonist activity at rat mGlu1 receptor expressed in CHO cells assessed as […] of glutamate-activated K+ currents by electrophysiology relative to glutamate. The format is functional, cell-based. Further details: concentration or dose not given beside the values.
Metabotropic glutamate receptor 1 (Rattus norvegicus), sequence (P23385 19-1199 limits assumed): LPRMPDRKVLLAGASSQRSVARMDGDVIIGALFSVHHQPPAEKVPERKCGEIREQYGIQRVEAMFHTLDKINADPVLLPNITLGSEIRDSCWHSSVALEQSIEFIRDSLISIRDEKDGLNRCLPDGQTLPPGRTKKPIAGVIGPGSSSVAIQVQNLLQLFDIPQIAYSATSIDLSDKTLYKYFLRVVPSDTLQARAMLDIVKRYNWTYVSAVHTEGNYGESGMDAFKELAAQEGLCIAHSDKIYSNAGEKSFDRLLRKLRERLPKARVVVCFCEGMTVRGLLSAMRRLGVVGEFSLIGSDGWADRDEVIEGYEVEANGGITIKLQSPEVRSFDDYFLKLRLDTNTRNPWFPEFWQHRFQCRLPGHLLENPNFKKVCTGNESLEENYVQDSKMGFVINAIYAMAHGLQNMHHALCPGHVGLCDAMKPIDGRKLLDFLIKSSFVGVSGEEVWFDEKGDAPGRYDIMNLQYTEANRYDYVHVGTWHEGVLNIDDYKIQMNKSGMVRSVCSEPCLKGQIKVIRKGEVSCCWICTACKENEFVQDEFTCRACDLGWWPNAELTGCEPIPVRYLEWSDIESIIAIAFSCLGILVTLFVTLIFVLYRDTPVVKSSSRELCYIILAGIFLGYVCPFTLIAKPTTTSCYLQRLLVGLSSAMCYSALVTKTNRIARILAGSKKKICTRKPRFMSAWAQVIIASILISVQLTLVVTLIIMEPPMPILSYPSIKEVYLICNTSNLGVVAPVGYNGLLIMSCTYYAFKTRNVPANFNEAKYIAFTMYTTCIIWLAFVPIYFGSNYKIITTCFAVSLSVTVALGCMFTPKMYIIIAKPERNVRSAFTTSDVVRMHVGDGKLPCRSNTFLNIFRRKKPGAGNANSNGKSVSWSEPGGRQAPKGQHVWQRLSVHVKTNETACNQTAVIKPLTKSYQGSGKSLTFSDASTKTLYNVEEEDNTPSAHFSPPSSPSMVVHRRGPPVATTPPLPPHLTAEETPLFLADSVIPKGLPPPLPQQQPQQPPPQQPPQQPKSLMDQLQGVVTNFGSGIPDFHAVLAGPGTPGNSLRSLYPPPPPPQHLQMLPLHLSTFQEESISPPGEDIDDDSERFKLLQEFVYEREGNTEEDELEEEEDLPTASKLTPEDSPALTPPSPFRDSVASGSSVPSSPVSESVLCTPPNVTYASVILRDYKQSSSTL
Data set [11] is described as follows: Half life in rat at 1 mg/kg, iv and 10 mg/kg, po. The class given is ADME, organism-based. The following applies: in vivo. The essentials: as §2
A short description of data set [12]: Clearance in rat at 5 mg/kg, iv and 10 mg/kg, po. The class given is ADME, organism-based. The following applies: in vivo. Summed up:
as §2

Data set [13] can be described thus: Volume of distribution in rat at 5 mg/kg, iv and 10 mg/kg, po. The format is ADME, organism-based. The following applies: in vivo, read-out: Vdss. Summed up: as §2
Data set [14] can be described thus: Half life in rat at 5 mg/kg, iv and 10 mg/kg, po. The format is ADME, organism-based. Particulars: in vivo. Summed up:
as §2

Data set [15] in a line: Volume of distribution in rat at 3 mg/kg, iv and 6 mg/kg, po. The class given is ADME, organism-based. Particulars: in vivo, read-out: Vdss. Summed up: as §2
Data set [16] in a line: Clearance in rat at 3 mg/kg, iv and 6 mg/kg, po. The class given is ADME, organism-based. The following applies: in vivo. Summed up:
as §2

The nature of data set [17]: Cmax in rat plasma at 6 mg/kg, po. The format is ADME, organism-based. Further details: dose 6 mg/kg, route oral. The essentials:
as §2

Data set [18] is described as follows: Half life in rat at 3 mg/kg, iv and 6 mg/kg, po. The following applies: in vivo. The class given is ADME, organism-based. The essentials:
as §2

In the case of `Cc1nc(NC(=O)C2c3ccccc3Oc3ccccc32)no1`, the Activity in data set [1] is 100%. Besides, the concentration in data set [2] peaked (Cmax) at 1330 ng/mL. The clearance in data set [3] was determined as 42 µL/min/mg. Also, the half-life – broadly, the time needed for the level to fall by half in the phase considered – in [4] was 0.32 h. The EC50 (as a rule, the concentration that produces a half-maximal response) in data set [5] came out at 0.22 µM; in data set [6] (read-out: EC50), 0.052 µM. Also, the Vdss in the data set with Rattus norvegicus came out at 1.7 L/kg.

For the compound `O=C(Nc1nc(C(F)(F)F)co1)C1c2cccc(F)c2Oc2c(F)cccc21`, the Activity in data set [1] came to 51%; in [10], 707%. The Vd in data set [7] stood at 0.43 L/kg. Further, the clearance in data set [8] came to 3.79 mL/min/kg; in data set [3], 18 µL/min/mg. Besides, the highest concentration (Cmax) – broadly, the peak of the concentration-time curve – in data set [2] is 2070 ng/mL. Moreover, the Kp in [9] came out at 0.2. Further, the results for the EC50 in data set [5] and in data set [6] (read-out: EC50) were 0.161 µM and 0.047 µM, respectively. Moreover, the half-life in data set [11] was 3.9 h.

With `O=C(Nc1ncc(C(F)(F)F)o1)C1c2cccc(F)c2Oc2c(F)cccc21`, the Activity in [1] amounted to 36%; in data set [10], 568%. In addition, in data set [3], the clearance was found to be 12 µL/min/mg. Also, the half-maximal effective concentration (EC50) in data set [5] worked out at 0.162 µM; in data set [6] (read-out: EC50), 0.025 µM.

Consider `O=C(Nc1ncc(C(F)(F)F)o1)C1c2ccccc2Oc2cc(F)ccc21` (racemic), for which the clearance in data set [3] was 28 µL/min/mg. Further, in [6] (hek293), the EC50 result was “Not Active”.

Consider `O=C(Nc1ncc(C(F)(F)F)o1)C1c2ccccc2Oc2c(F)cccc21` (racemic), for which the Activity stood at 50% in data set [1] and 910% in [10]. Also, the clearance in [3] came to 32 µL/min/mg. In data set [5], the 50% effective concentration (EC50) worked out at 0.131 µM.

As to `O=C(Nc1nc(C(F)(F)F)co1)C1c2ccccc2Oc2cc(F)ccc21` (racemic), the Activity was 50% in data set [1] and 570% in data set [10]. Also, in [3], the clearance amounted to 34 µL/min/mg. The EC50 is 0.26 µM in data set [5] and 0.04 µM in data set [6] (read-out: EC50).

Take `O=C(Nc1ncc(C(F)(F)F)o1)C1c2ccc(F)cc2Oc2cc(F)ccc21`: the concentration giving a half-maximal response (EC50) entry in [6] (hek293) is listed as “Not Active”.

With `O=C(Nc1nc(C(F)(F)F)co1)C1c2ccccc2Oc2ccc(F)cc21` (racemic), the Activity in [1] is 63%. In addition, the clearance in [3] amounted to 61 µL/min/mg. In addition, the EC50 in [6] (read-out: EC50) was 0.04 µM.

For `O=C(Nc1ncc(C(F)(F)F)o1)C1c2ccccc2Oc2ccc(F)cc21` (racemic), the Activity in data set [1] was found to be 57%; in data set [10], 1220%. Also, the clearance in [3] was 40 µL/min/mg. The results for the EC50 in data set [5] and in [6] (read-out: EC50) were 0.067 µM and 0.02 µM, respectively.

Take `O=C(Nc1nc(C(F)(F)F)co1)C1c2ccc(F)cc2Oc2cc(F)ccc21`: the clearance in data set [3] was determined as 38 µL/min/mg. Moreover, the EC50 entry in [6] (hek293) is “Not Active”.

Take `O=C(Nc1nc(C(F)(F)F)co1)C1c2ccccc2Oc2c(F)cccc21` (racemic): the Activity is 84% in [1] and 1190% in [10]. Besides, the clearance in data set [12] worked out at 3.3 mL/min/kg; in data set [3], 33 µL/min/mg. Besides, the concentration in data set [2] peaked (Cmax) at 1440 ng/mL. In data set [13], the Vd worked out at 0.99 L/kg. Further, the EC50 in data set [5] is 0.102 µM; in data set [6] (read-out: EC50), 0.019 µM. Further, the half-life in data set [14] is 3.7 h.

As for `O=C(Nc1nc(C(F)(F)F)co1)C1c2ccccc2Oc2ccccc21`, the figures for the Activity in data set [1] and in data set [10] were 86% and 1130%, respectively. The compound also gave a Cmax in data set [2] of 1330 ng/mL. Also, the clearance in [3] worked out at 108 µL/min/mg. Besides, the half-life in data set [4] was 0.91 h. Further, the half-maximal effective concentration (EC50) in data set [5] was 0.202 µM. This compound also gave a Vdss in the data set on Rattus norvegicus of 0.67 L/kg.

Regarding `O=C(Nc1ncc(C(F)(F)F)o1)C1c2ccccc2Oc2ccccc21`, the Activity stood at 104% in data set [1] and 3060% in [10]. The clearance in data set [3] stood at 50 µL/min/mg. Moreover, the EC50 in [5] was determined as 0.394 µM.

For the compound `O=C(Nc1nc(C(F)(F)F)co1)C1c2cc(F)ccc2Oc2ccc(F)cc21`, the Activity in data set [1] stood at 48%; in data set [10], 300%. The Vd in data set [15] is 0.9 L/kg. Further, the clearance in data set [16] was 7.4 mL/min/kg; in data set [3], 9 µL/min/mg. The compound also came in with a maximum concentration (Cmax) in data set [17] of 1810 ng/mL. Moreover, in [5], the EC50 was determined as 0.09 µM. Further, in data set [18], the half-life was 2.46 h.

Source of the values: ChEMBL document CHEMBL1153313, “Fluorinated 9H-xanthene-9-carboxylic acid oxazol-2-yl-amides as potent, orally available mGlu1 receptor enhancers” (Bioorg Med Chem Lett, 2009).
